Test results taken from ChEMBL document CHEMBL4261576, “Conformationally restricted benzothienoazepine respiratory syncytial virus inhibitors: their synthesis, structural analysis and biological activities” (Medchemcomm, 2018).
Several values for one entry are separate records, joined by “and”; a condition that tells them apart may be missing. Identical values can stand only once.

Legend:
[1] = tested on: Respiratory syncytial virus; test: Antiviral activity against RSV A2 infected in human HEp2 cells assessed as protection against virus-induced cytopathic effect after 5 days by resazurin assay; assay type: functional, organism-based; conditions: A2, HEp-2, 120 h
Method in brief: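 HEp2 cells seeded at 10^3/well in 5% FBS-DMEM with 2 mM L-glutamine and 1 mM sodium pyruvate one day before infection. RSV A2 added in serum-free DMEM at final MOI 1, with compound added at the same time (final DMSO 0.5%). Incubated 5 days at 37°C/5% CO2. Resazurin then added for 6 h; fluorescence read at 545/590 nm. Percent inhibition per well; IC50 taken from the concentration-response curve.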

[2] = tested on: Respiratory syncytial virus; test: Antiviral activity against RSV B Washington infected in human HEp2 cells assessed as protection against virus-induced cytopathic effect after 6 days by resazurin assay; assay type: functional, organism-based; conditions: HEp-2, 144 h
Method in brief: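 HEp2 cells seeded at 10^3/well in 5% FBS-DMEM with glutamine and pyruvate one day before infection. RSV B Washington added in serum-free DMEM at final MOI 0.2, with compound added at the same time (0.5% DMSO final). Incubated 6 days at 37°C/5% CO2. Resazurin added for 6 h; fluorescence read at 545 nm ex / 590 nm em. IC50 taken from the concentration-response curve.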

[3] = tested on: Respiratory syncytial virus; test: Antiviral activity against RSV A2 infected in human HEp2 cells assessed as protection against virus-induced cytopathic effect at 0.014 uM after 5 days by resazurin assay relative to control; assay type: functional
Vasopressin V2 receptor = Vasopressin V2 receptor (Homo sapiens, UniProt P30518); test: Displacement of [3H] (Arg8)-vasopressin from human vasopressin V2 receptor expressed in CHO cell membranes after 60 mins
Vasopressin V1a receptor = Vasopressin V1a receptor (Homo sapiens, UniProt P37288); test: Displacement of [3H] (Arg8)-vasopressin from human vasopressin V1a receptor expressed in CHO cell membranes after 60 mins
Chain of Vasopressin V1a receptor (P37288 whole entry): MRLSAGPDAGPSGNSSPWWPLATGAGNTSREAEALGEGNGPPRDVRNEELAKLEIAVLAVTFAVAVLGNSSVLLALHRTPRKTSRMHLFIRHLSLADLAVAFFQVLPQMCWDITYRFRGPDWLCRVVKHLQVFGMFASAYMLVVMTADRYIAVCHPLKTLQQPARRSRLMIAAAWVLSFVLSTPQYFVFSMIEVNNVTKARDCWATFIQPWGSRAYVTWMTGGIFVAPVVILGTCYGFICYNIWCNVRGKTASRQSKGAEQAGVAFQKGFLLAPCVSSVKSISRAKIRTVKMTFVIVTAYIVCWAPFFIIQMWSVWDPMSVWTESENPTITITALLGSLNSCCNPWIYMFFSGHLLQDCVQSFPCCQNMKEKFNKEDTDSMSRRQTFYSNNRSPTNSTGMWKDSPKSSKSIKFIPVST

Chain of Vasopressin V2 receptor (P30518 whole entry): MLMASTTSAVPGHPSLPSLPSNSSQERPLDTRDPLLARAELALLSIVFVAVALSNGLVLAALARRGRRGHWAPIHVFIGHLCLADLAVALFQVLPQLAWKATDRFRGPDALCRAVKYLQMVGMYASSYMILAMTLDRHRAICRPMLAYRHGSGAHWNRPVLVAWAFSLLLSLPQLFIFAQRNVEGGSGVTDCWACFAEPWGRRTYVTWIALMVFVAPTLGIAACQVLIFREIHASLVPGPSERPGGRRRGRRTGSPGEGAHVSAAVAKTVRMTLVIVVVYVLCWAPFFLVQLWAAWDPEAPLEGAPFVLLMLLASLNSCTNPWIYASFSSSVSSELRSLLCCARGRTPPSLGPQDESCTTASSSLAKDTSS

Ki (Vasopressin V2 receptor) | Ki (Vasopressin V1a receptor) | Structure (SMILES) | IC50 [1] | IC50 [2] | Activity [3]
– | – | Cc1cnc(N2CC3(CCOCC3)C2)c(C(=O)Nc2ccc(C(=O)N3CCc4cc(C(=O)Nc5c(C)cccc5F)sc4-c4ccccc43)cc2)c1 [PC-786] | 0.00032 µM | 0.0072 µM | –
– | – | Cc1cnc(N2CC3(CCOCC3)C2)c(C(=O)Nc2ccc(C(=O)N3c4ccccc4-c4sc(C(=O)Nc5c(F)cccc5F)cc4CC3C)cc2)c1 (racemic) | 0.00045 µM | 0.013 µM | –
– | – | Cc1cnc(N2CC3(CCOCC3)C2)c(C(=O)Nc2ccc(C(=O)N3C[C@H](C)c4cc(C(=O)Nc5c(C)cccc5F)sc4-c4ccccc43)cc2)c1 | 0.00051 µM | 0.015 µM | –
– | – | Cc1cnc(N2CC3(CCOCC3)C2)c(C(=O)Nc2ccc(C(=O)N3C[C@@H](C)c4cc(C(=O)Nc5c(C)cccc5F)sc4-c4ccccc43)cc2)c1 | > 0.014 µM | > 1.37 µM | 40%
– | – | Cc1cnc(N2CC3(CCOCC3)C2)c(C(=O)Nc2ccc(C(=O)N3c4ccccc4-c4sc(C(=O)Nc5c(F)cccc5F)cc4C[C@H]3C)cc2)c1 | 0.00018 µM | 0.0092 µM | –
– | – | Cc1cnc(N2CC3(CCOCC3)C2)c(C(=O)Nc2ccc(C(=O)N3CC(C)c4cc(C(=O)Nc5c(C)cccc5F)sc4-c4ccccc43)cc2)c1 (racemic) | 0.0011 µM | 0.017 µM | –
0.64 µM and 4.7 µM | 0.07 µM and 0.62 µM | Cc1ccccc1C(=O)Nc1ccc(C(=O)N2CCC(=O)N(C)c3cccc(C)c32)cc1 | – | – | –
– | – | Cc1cnc(N2CC3(CCOCC3)C2)c(C(=O)Nc2ccc(C(=O)N3c4ccccc4-c4sc(C(=O)Nc5c(F)cccc5F)cc4C[C@@H]3C)cc2)c1 | > 0.014 µM | > 1.36 µM | –
